Measurements from ChEMBL document CHEMBL1122925 (J Med Chem, 1985).
Several values for one entry are separate records, joined by “and”; a condition that tells them apart may be missing. Equal entries are not always repeated.

Tests used:
[1] = tested on: Thymidine kinase (Human herpesvirus 1); assay: Ability (300 uM) to compete with 150 uM of [14C]ACV for binding sites on viral enzyme (HSV-1 TK); details: Human alphaherpesvirus 1
[2] = tested on: Thymidine kinase (Human herpesvirus 1); assay: Relative substrate velocity was evaluated against Mac strain by using HSV-1 TK assay; details: Human alphaherpesvirus 1
[3] = tested on: Thymidine kinase (Human herpesvirus 1); assay: Ability (300 uM) to compete with 150 uM of [14C]ACV for binding sites on viral enzyme, Mac strain (HSV-1 TK); details: Human alphaherpesvirus 1
[4] = tested on: Thymidine kinase (Human herpesvirus 1); assay: Ability (300 uM) to compete with 150 uM of [14C]ACV for binding sites on H29 strain viral enzyme (HSV-1 TK); details: Human alphaherpesvirus 1
[5] = tested on: Vero; assay: The concentration required to inhibit the growth of viral plaques by 50% of control in plaque reduction assay; assay type: functional, cell-based; details: Chlorocebus sabaeus
Outline: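 HSV-1 plaque-reduction assay, H29 strain for most values and Mac strain for some. IC50 is the concentration that inhibits viral plaque growth by 50% relative to controls.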

[6] = tested on: Vero; assay: Zone of inhibition of plaque formation in vero cells inoculated with HSV-1 virus along with disks containing 50 ug of compound; 11-50 mm zone of inhibition; assay type: functional, Chlorocebus sabaeus
Outline: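 HSV-1 plaque-inhibition test in Vero cells, H29 strain for most values and Mac strain for some. Disks carry 50 μg of test compound. The read-out is the diameter of the zone without plaque formation, and a zone of 11–50 mm is scored (+).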

[7] = tested on: Thymidine kinase (Human herpesvirus 1); assay: Relative substrate velocity was evaluated against H29 strain by using HSV-1 TK assay; details: Human alphaherpesvirus 1
[8] = molecular target: T1, Thymidine kinase (Human alphaherpesvirus 1) (UniProt Q9QNF7); assay: Relative substrate velocity was evaluated by using HSV-1 TK assay
T1 sequence (whole entry): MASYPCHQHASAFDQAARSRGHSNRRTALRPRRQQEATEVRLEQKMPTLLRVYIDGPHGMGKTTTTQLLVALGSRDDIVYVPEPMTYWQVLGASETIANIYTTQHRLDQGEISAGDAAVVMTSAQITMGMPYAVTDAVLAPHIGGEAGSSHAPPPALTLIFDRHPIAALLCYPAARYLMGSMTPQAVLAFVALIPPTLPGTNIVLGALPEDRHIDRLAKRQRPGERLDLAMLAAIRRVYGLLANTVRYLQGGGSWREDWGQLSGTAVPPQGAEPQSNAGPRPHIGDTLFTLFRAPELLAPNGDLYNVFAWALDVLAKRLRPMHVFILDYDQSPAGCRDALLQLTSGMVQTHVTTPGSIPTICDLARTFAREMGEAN

[9] = tested on: Thymidine kinase (Human herpesvirus 1); assay: Relative substrate velocity was evaluated by using HSV-1 TK assay; details: Human alphaherpesvirus 1

Row | SMILES | inhibition [1] [%] | inhibition [3] [%] | IC50 [5] [µM] | other results
1 | NC(=O)c1ncn(COCCO)c1N | 1 | – | – | –
2 | Nc1nc2c(cnn2COCCO)c(=O)[nH]1 | 0 | – | – | –
3 | Nc1nc(O)c2nnn(COCCO)c2n1 | – | 23 | 129 | Relative substrate velocity [2]: 5% and 9%; inhibition [4]: 27%; Zone of inhibition [6]: 11; Relative substrate velocity [7]: 9%
4 | Nc1nc(O)c2cc3ncn(COCCO)c3cc2n1 | 24 | – | – | Relative substrate velocity [8]: < 3%
5 | Nc1nc(=O)ccn1COCCO | 0 | 7 | – | Relative substrate velocity [9]: < 3%
6 | Nc1nc2c(ncn2COCCO)c(=O)[nH]1 [ACYCLOVIR] | – | – | 0.1 | –
7 | NC(=O)c1ncn(COCCO)n1 | 0 | – | > 200 | –
8 | Nc1nc(O)c2ccn(COCCO)c2n1 | – | 6 | – | Relative substrate velocity [9]: 3%
